The results in this text go back to ChEMBL document CHEMBL1135984, “Mechanism-based design of parasite-targeted artemisinin derivatives: synthesis and antimalarial activity of new diamine containing analogues” (J Med Chem, 2002).

In assay [1] the test system is Plasmodium falciparum. Nature of the assay: (§1) In vitro inhibitory concentration against chloroquine-resistant Plasmodium falciparum K1. The class given is functional, organism-based. The method, boiled down: (§2)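 48 h growth assay in human erythrocytes (2% parasitemia, 0.5% haematocrit) in RPMI 1640 with 25 mM HEPES, 32 mM NaHCO3 and 10% human serum, under 3% O2/4% CO2/93% N2 at 37 °C. DMSO stocks diluted in medium; triplicates. 0.5 μCi [3H]-hypoxanthine added at 24 h, uptake counted 24 h later. IC50 by probit interpolation of log dose–response versus drug-free controls.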

Assay [2] has as its system Plasmodium falciparum. Nature of the assay: In vitro inhibitory concentration against chloroquine-sensitive Plasmodium falciparum HB3. The class given is functional, organism-based. The method, boiled down:
as §2

The species entered for assay [3] is Mus musculus. In words: 50% effective dose against Plasmodium yoelii in mice (Mus musculus). The class given is functional.
Assay [4] is filed under the species Mus musculus. Nature of the assay: 90% effective dose against Plasmodium yoelii in mice (Mus musculus). The class given is functional.
Assay [5] relates to Mus musculus. Nature of the assay: 50% effective dose for antimalarial activity (in vivo) against Plasmodium berghei. The class given is functional. The method, boiled down:
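Male Swiss albino mice, 18-22 g, infected ip with 10^7 P. berghei NS parasitized erythrocytes. Dosed ip or orally once daily for 4 days from the day of infection, in methanol/PBS/DMSO (2:5:3 v/v). Parasitemia read the day after the last dose. ED50 (50% suppression versus vehicle controls) taken from a plot of log dose against parasitemia.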

In assay [6] the test system is Plasmodium falciparum. The assay is described as §1. The class given is functional, organism-based. The method, boiled down:
as §2
This is another data set of the same source.

pIC50: −log10 of the molar value.

The term pIC50 denotes −log10 of the IC50, conventionally taken in molar units. The molecule `CCCN(CCC)CC[C@H]1O[C@@H]2O[C@]3(C)CC[C@H]4[C@H](C)CC[C@@H]([C@H]1C)[C@@]24OO3` showed a pIC50 in the assay with Plasmodium falciparum [1] of 8.12.

Take `C[C@H]1[C@@H](CCN2CCN(c3ccc(Cl)cc3)CC2)O[C@@H]2O[C@]3(C)CC[C@H]4[C@H](C)CC[C@@H]1[C@@]24OO3`: the pIC50 with Plasmodium falciparum [1] was 8.09.

As for `C[C@H]1[C@@H](OCc2ccc(CN3CCN(Cc4ccccc4)CC3)cc2)O[C@@H]2O[C@]3(C)CC[C@H]4[C@H](C)CC[C@@H]1[C@@]24OO3`, the values for the pIC50 in the assay on Plasmodium falciparum [1] and in the assay on Plasmodium falciparum [2] were 8.42 and 8.74, respectively. The molecule `C[C@H]1[C@@H](OCc2cccc(CN3CCN(c4cccc(C(F)(F)F)c4)CC3)c2)O[C@@H]2OC3(C)CCC4[C@H](C)CC[C@@H]1[C@]42OO3` (single isomer, unassigned) had a pIC50 in the assay with Plasmodium falciparum [1] of 7.65.

For `C[C@H]1[C@@H](OCc2cccc(CN3CCN(c4ccc([N+](=O)[O-])cc4)CC3)c2)O[C@@H]2OC3(C)CCC4[C@H](C)CC[C@@H]1[C@]42OO3` (single isomer, unassigned), the pIC50 in the assay on Plasmodium falciparum [1] and in the assay on Plasmodium falciparum [2] was 8.37 in each case. Turning to `C[C@H]1[C@@H](OCc2cccc(CN3CCN(c4ccccc4)CC3)c2)O[C@@H]2OC3(C)CCC4[C@H](C)CC[C@@H]1[C@]42OO3` (single isomer, unassigned), the pIC50 in the assay on Plasmodium falciparum [1] is 8.18; in the assay on Plasmodium falciparum [2], 8.47. With `C[C@H]1[C@@H](OCc2cccc(CN3CCN(c4ccc(Cl)cc4)CC3)c2)O[C@@H]2OC3(C)CCC4[C@H](C)CC[C@@H]1[C@]42OO3` (single isomer, unassigned), the pIC50 in the assay with Plasmodium falciparum [1] is 7.88. `C[C@H]1[C@@H](OCc2cccc(CN3CCN(c4ccc(F)cc4)CC3)c2)O[C@@H]2OC3(C)CCC4[C@H](C)CC[C@@H]1[C@]42OO3` (single isomer, unassigned): the pIC50 in the assay with Plasmodium falciparum [1] and in the assay on Plasmodium falciparum [2] was 7.90 throughout. As to `C[C@H]1[C@@H](CCN2CCCCC2)O[C@@H]2OC3(C)CCC4[C@H](C)CC[C@@H]1[C@]42OO3` (single isomer, unassigned), in the assay on Plasmodium falciparum [1], the pIC50 was 8.32. Same read-out and setting: for `C[C@H]1[C@@H](CCN2CCOCC2)O[C@@H]2OC3(C)CCC4[C@H](C)CC[C@@H]1[C@]42OO3` (single isomer, unassigned) the value was 8.37. As a reminder, the ED50 is the dose that gives a 50% effect, or the effect in half of the subjects. Read a high ED50 as a need for a large dose. In the case of `C[C@H]1[C@@H](CCN2CCN(Cc3ccccc3)CC2)O[C@@H]2OC3(C)CCC4[C@H](C)CC[C@@H]1[C@]42OO3` (single isomer, unassigned), the pIC50 in the assay on Plasmodium falciparum [1] was 8.37. Moreover, the ED50 in the assay listed under Mus musculus [3] was under 10 mg/kg. This molecule also gave an ED90 in the assay filed under Mus musculus [4] of over 10 mg/kg. The molecule `C[C@H]1[C@@H](OCc2ccc(CN3CCN(c4ccc([N+](=O)[O-])cc4)CC3)cc2)O[C@@H]2OC3(C)CCC4[C@H](C)CC[C@@H]1[C@]42OO3` (single isomer, unassigned) gave a pIC50 with Plasmodium falciparum [1] of 6.86.

On to `C[C@H]1[C@@H](CCN2CCN(c3cccc(C(F)(F)F)c3)CC2)O[C@@H]2OC3(C)CCC4[C@H](C)CC[C@@H]1[C@]42OO3` (single isomer, unassigned), for which the pIC50 with Plasmodium falciparum [1] is 8.21. The values for the ED50 with Mus musculus [5] and in the assay listed under Mus musculus [3] were 3.12 mg/kg and under 10 mg/kg, respectively. Besides, the ED90 in the assay listed under Mus musculus [4] is under 10 mg/kg. Turning to `C[C@H]1[C@@H](CCN2CCN(c3ccc(F)cc3)CC2)O[C@@H]2OC3(C)CCC4[C@H](C)CC[C@@H]1[C@]42OO3` (single isomer, unassigned), the pIC50 with Plasmodium falciparum [1] is 8.22. In addition, in the assay filed under Mus musculus [3], the ED50 is under 10 mg/kg. In the assay filed under Mus musculus [4], this molecule came in with an ED90 of 10 mg/kg. Regarding `C[C@H]1[C@@H](CCN2CCN(c3ccccc3)CC2)O[C@@H]2OC3(C)CCC4[C@H](C)CC[C@@H]1[C@]42OO3` (single isomer, unassigned), the pIC50 in the assay on Plasmodium falciparum [1] is 8.50. This molecule gave an ED50 in the assay filed under Mus musculus [3] of under 10 mg/kg. The same molecule returned an ED90 in the assay filed under Mus musculus [4] of over 10 mg/kg. The molecule `C[C@H]1[C@@H](CCN2CCN(c3ccc([N+](=O)[O-])cc3)CC2)O[C@@H]2OC3(C)CCC4[C@H](C)CC[C@@H]1[C@]42OO3` (single isomer, unassigned) showed a pIC50 in the assay with Plasmodium falciparum [1] of 8.37. The molecule also displayed an ED50 in the assay listed under Mus musculus [3] of under 10 mg/kg. Moreover, the ED90 in the assay listed under Mus musculus [4] is over 10 mg/kg. In the assay with Plasmodium falciparum [1], `C[C@H]1[C@@H](OCc2ccc(CN3CCN(c4ccccc4)CC3)cc2)O[C@@H]2OC3(C)CCC4[C@H](C)CC[C@@H]1[C@]42OO3` (single isomer, unassigned) had a pIC50 of 8.09.

For the molecule `C[C@H]1[C@@H](OCc2ccc(CN3CCN(c4ccc(F)cc4)CC3)cc2)O[C@@H]2OC3(C)CCC4[C@H](C)CC[C@@H]1[C@]42OO3` (single isomer, unassigned), the pIC50 was 8.20 with Plasmodium falciparum [1] and 8.64 with Plasmodium falciparum [2].

Take `C[C@H]1[C@@H](OCc2ccc(CN3CCN(c4ccc(C(F)(F)F)cc4)CC3)cc2)O[C@@H]2OC3(C)CCC4[C@H](C)CC[C@@H]1[C@]42OO3` (single isomer, unassigned): the pIC50 in the assay on Plasmodium falciparum [1] is 7.90; with Plasmodium falciparum [2] it was 8.09.

Turning to `CO[C@H]1O[C@@H]2O[C@@]3(C)CC[C@H]4[C@H](C)CC[C@@H]([C@H]1C)[C@@]24OO3` [ARTEMETHER], the pIC50 in the assay with Plasmodium falciparum [1] was 8.19; in the assay with Plasmodium falciparum [2], 8.04; in the assay on Plasmodium falciparum [6], 8.10. As to `C[C@@H]1CC[C@H]2[C@@H](C)C(=O)O[C@@H]3O[C@@]4(C)CC[C@@H]1[C@]32OO4` [ARTEMISININ], the pIC50 in the assay on Plasmodium falciparum [1] is 7.90. Consider `C[C@H]1[C@H](OC(=O)CCC(=O)[O-])O[C@@H]2O[C@@]3(C)CC[C@H]4[C@H](C)CC[C@@H]1[C@@]24OO3.[Na+]` [SODIUM ARESUNATE], for which, in the assay listed under Mus musculus [3], the ED50 came out at 1.6 mg/kg. The ED90 in the assay listed under Mus musculus [4] was 100 mg/kg.
